The list is not random: actives were taken first. Their share in the collection is about 1.8%.
CHRM5 antagonist – blocks acetylcholine activation of human M5 receptor; P08912; CHO-hM5 cells, Fluo-8 calcium fluorescence, ACh EC80; inhibition, % at 3 µM; 360,000 tested, 0.59% active; AID 624040;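 active = inhibition above a per-plate cutoff, the mean of that plate's test compounds plus 3 SD, cut at about 27% in these data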;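 also: 0% = acetylcholine EC80 with DMSO and 100% = DMSO without agonist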
CHRM4 agonist – CHRM4 agonism in calcium assay | 360,000 tested, 0.14% active | CHO-K1 hM4/Gqi5, Fluo-8 calcium fluorescence; vehicle 0%, full acetylcholine response 100% | activation, % at 3 µM | P08173;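 active = activation above the run mean over all test wells plus 3 SD, cut at about 32% in these data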;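 also: peak over basal fluorescence ratio per well then scaled between controls; 0% = DMSO wells and 100% = acetylcholine at EC100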
Target sequence (P08173 whole entry, looked up): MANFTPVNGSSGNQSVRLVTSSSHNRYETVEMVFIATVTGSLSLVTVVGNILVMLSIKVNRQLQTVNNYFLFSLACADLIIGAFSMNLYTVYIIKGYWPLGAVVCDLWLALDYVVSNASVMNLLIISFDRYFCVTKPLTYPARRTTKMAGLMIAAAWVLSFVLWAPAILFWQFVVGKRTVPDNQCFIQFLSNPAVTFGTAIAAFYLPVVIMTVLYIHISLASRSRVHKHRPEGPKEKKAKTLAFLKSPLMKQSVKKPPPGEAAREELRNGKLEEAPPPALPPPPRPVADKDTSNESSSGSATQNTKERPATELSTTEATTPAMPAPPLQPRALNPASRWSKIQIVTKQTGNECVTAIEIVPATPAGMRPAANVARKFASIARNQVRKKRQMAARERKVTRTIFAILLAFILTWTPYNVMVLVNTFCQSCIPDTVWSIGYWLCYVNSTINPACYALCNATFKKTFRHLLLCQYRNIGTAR
CHRM5 PAM – positive allosteric modulators of human muscarinic M5 receptor; P08912; CHO-K1 hM5, Fluo-8 calcium, ACh EC20 PAM; 0% = ACh EC20, 100% = ACh EC100; activation, % at 3 µM; 360,000 tested, 0.3% active;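 active = activation above the run cutoff, the mean activation of all test compounds plus 3 SD, cut at about 18% in these data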
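system = human M5 receptor in CHO-K1 cells | compound = one concentration, 3 µM final (nominal) | schedule = Post-acetylcholine fluorescence recording 140 s | signal = Fluo-8 calcium dye fluorescence, kinetic read | benchmarks = low control EC20 acetylcholine (0%), high control EC100 acetylcholine (100%) | repeats = singlicate, one well per test compound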
CHRM4 antagonist – antagonists of human muscarinic M4 receptor (CHRM4); P08173; CHO-hM4 cells, ACh EC80, Fluo-8 calcium fluorescence; inhibition, % at 3 µM; 360,000 tested, 0.73% active; AID 624125;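 active = inhibition above its plate's cutoff, the mean inhibition of sample wells plus 3 SD, cut at about 27% in these data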;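 also: 0% = acetylcholine EC80 with DMSO and 100% = DMSO without agonist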
M4 PAM – potentiates acetylcholine response at human M4 receptor; CHO-K1 hM4/Gqi5, Fluo-8 calcium fluorescence, ACh EC20; 0% = ACh EC20, 100% = maximal ACh; activation, % at 3 µM; 360,000 tested, 0.4% active;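 active = activation above its plate's cutoff, the mean activation of sample wells plus 3 SD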
M5 ag – CHRM5 agonism in calcium assay. activation, % at 3 µM. CHO-K1 hM5 cells, Fluo-8 calcium fluorescence; 0% DMSO wells, 100% maximal acetylcholine response. 360,000 tested, 0.19% active;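 active = activation above the run's mean over test compounds plus 3 SD, cut at about 23% in these data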;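 also: signal is peak over basal fluorescence ratio across the kinetic read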
An asterisk follows results filed as active; + = active, no number; ! = not active in a repeat.

SMILES	CHRM5 antagonist	CHRM4 agonist	CHRM5 PAM	CHRM4 antagonist	M4 PAM	M5 ag
COC(=O)CCCC1=CC2=CC(=O)C(C)(OC(=O)c3cccs3)C(=O)C2=CN1c1ccc(OC)cc1 (stereo not given)	4	1	8	27*	4	-1
CCCCN1C(N)=NC[C@@H]1Cc1ccc(O)cc1	9	0	-5	10	5	-3
COc1cc(CNC(=O)c2cc(-c3ccc(F)cc3OC)n[nH]2)cc(OC)c1	2	4	0	-20	1	-2
Nc1ccn([C@@H]2O[C@H](CNCc3cccc4c3sc3ccccc34)[C@@H](O)[C@H]2O)c(=O)n1	-3	0	3	-7	6	-1
O=C1CC2(CCCC2)Oc2ccccc21	0	2	4	4	9	6
O=C(Nc1ccc(Oc2ccccc2)cc1)c1ccc2sc([C@H]3C[C@H](O)[C@@H](CO)O3)nc2c1	8	9	-3	28*	-2	4
COc1cccc(NC(=S)N(Cc2ccc(C(=O)O)cc2)Cc2ccc(OC)c(OC)c2)c1	-3	1	3	9	20*	3
CCO[C@H]1OC(C(=O)NCc2ccccc2)=C[C@@H](c2ccc3c(c2)OCO3)[C@@H]1CCCO	3	19	-4	-18	10	25*
CCOC(=O)c1sc(NC(=O)CSc2nc(C)cc(C)n2)c(C#N)c1C	-3	1	-2	-4	5	2
Cc1ccc(Nc2nc3ccccc3nc2Nc2c(C)n(C)n(-c3ccccc3)c2=O)cc1	-11	1	23*	-5	12	3
O=C1Nc2ccc(Br)cc2C12NNc1ccccc1O2 (stereo not given)	31*	24	-13	21	-6	22
O=C(/C(=C/O)N=Nc1ccccc1)c1ccc(Cl)cc1	-12	1	19*	0	7	-2
Cc1ccc(OCc2cc(C(=O)N(C)Cc3cnn(-c4ccccc4C)c3)no2)cn1	5	20	-17	3	-12	5
CCOC(=O)CSc1nc(C)c2ccccc2n1	5	0	-2	4	-4	0
Cc1ccnc(NS(=O)(=O)c2ccc(NS(=O)(=O)c3ccccc3)cc2)n1	-6	1	23*	6	7	1
O=C1N2CCCc3cccc(c32)C12Nc1ccccc1S2 (stereo not given)	24	1	0	7	9	-1
CCN(CC)CC(=O)Nc1c(C)cccc1C	0	0	-6	27*!	-11	-1
COC(=O)C1=NN(C(=O)c2cccc(Br)c2)C(O)(c2ccc(Cl)cc2)C1 (stereo not given)	3	39*	-11	2	-5	16
COc1ccccc1NC(=O)CN(c1ccccc1)S(=O)(=O)c1ccccc1	8	2	16	-18	-7	-2
CNC(=O)C[C@@H]1C(=O)N(CCc2ccccc2)CC1(C)C	-2	0	0	-5	-1	0
COc1cccc(C2=NCCc3cc4c(cc32)OCO4)c1OC	4	3	-4	10	-4	1
COC(=O)Cc1ccc(OC2(C)CCN(Cc3ccc(-c4ccccn4)cc3)C2)cc1 (stereo not given)	1	4	-7	34*	-13	-2
CN(CCc1ccccc1)C(C(=O)c1ccc2c(c1)OCO2)c1nnnn1-c1ccccc1NC(=O)OC(C)(C)C (stereo not given)	-4	4	-5	-2	-1	2
CC(C)CCn1nc(C(=O)OCC(=O)NC(C)c2ccccc2)c2ccccc2c1=O (stereo not given)	29*	0	2	1	-1	-3
COc1ccc(-[n+]2c(C)cc(/C=C3\Sc4ccccc4N3C)cc2C)cc1	48*	10	-23	50*	-23	6
SMILES	CHRM5 antagonist	CHRM4 agonist	CHRM5 PAM	CHRM4 antagonist	M4 PAM	M5 ag
Cc1c(C=O)c2ccccn2c1C(=O)c1ccccc1Cl	15	0	-10	55*	-17	-3
CN1CCC(OC2c3ccccc3CCc3ccccc32)CC1	99*	3	-20	99*	-12	-2
NC(=O)C(CCCCN1CCCCC1)(c1ccccc1)c1ccccc1	15	0	-21	37*	-9	-13
CCc1ccc(NS(=O)(=O)c2ccc(C)c(C(=O)N3CCOCC3)c2)cc1	-13	1	11	-3	2	-2
CC1(C(=O)NS(=O)(=O)c2cccc(F)c2)CCN1C(=O)Cc1cccc2ccccc12 (stereo not given)	-7	0	4	-10	6	1
CC(=O)Nc1ccc(CN2CCN(C3CCCC3)C(CCO)C2)cc1 (stereo not given)	4	0	5	35*	-24	-15
Cc1ccc(CNS(=O)(=O)c2ccc(-n3cccn3)cc2)cc1	-9	7	-1	-5	-3	3
O=Cc1ccc(-c2ccccc2C(=O)O)o1	11	1	-5	2	1	0
COc1ccc(-c2cnc(C(N)=O)c(=O)[nH]2)cc1	-2	0	4	-16	4	0
COc1cccc(C2CC(c3ccccc3)=NN2S(=O)(=O)c2ccc(C)cc2)c1OC (stereo not given)	3	1	27*	2	-6	5
CC(C)=CCC[C@H](C)C[C@@H]1Cc2[nH][nH]c(=O)c2[C@H](c2ccc(Cl)cc2)O1	-20	-1	-6	-13	8	4
Cc1nc(NS(=O)(=O)c2ccccc2)sc1C(=O)N/N=C/c1ccccc1	-4	0	11	7	0	2
CC(=O)N1CCN(c2ccc(Oc3ccc([N+](=O)[O-])c(C(F)(F)F)c3)cc2)CC1	27*	15	-14	13	-11	5
Cc1c(/C(O)=C2\C(=O)C(=O)N(CCN(C)C)C2c2ccccc2)cnn1-c1ccccc1 (stereo not given)	-6	0	3	-5	-3	1
CCN(CC)CCNC(=O)C1c2ccccc2Oc2ccccc21	59*	1	-18	37*	-18	-8
CC1CCN(c2ccccc2NC(=O)c2ccc(C#N)cc2F)CC1	-3	-1	2	-2	23*	-2
COc1cc(Cl)ccc1NC(=S)N(CCN1CCOCC1)C1CCN(C(C)=O)CC1	0	0	5	61*	-12	-2
COc1ccc(/C=C/c2ccc3ccccc3[n+]2C)cc1OC	0	1	-4	-17	-4	-7

Compound activity: PubChem, The Scripps Research Institute Molecular Screening Center
